Screens deposited in PubChem by The Scripps Research Institute Molecular Screening Center.
PAD4 inh – PAD4 (human) enzyme inhibition; inhibition, % at 6.36 µM; Q9UM07; 330,000 tested, 0.41% active; recombinant PAD4, RCA probe fluorescence polarization;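 active = percent inhibition above a cutoff equal to the mean of all tested compounds plus 3 SD, cut at about 15% in these data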
RBBP9 inh – inhibitors of human serine hydrolase RBBP9; 220,000 tested, 0.2% active; inhibition, % at 7.94 µM; O75884; AID 1515; recombinant RBBP9, FP-Rh probe fluorescence polarization;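 active = inhibition above the campaign mean of all tested compounds plus 3 SD, cut at about 14% in these data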
Target sequence (O75884 whole entry, looked up): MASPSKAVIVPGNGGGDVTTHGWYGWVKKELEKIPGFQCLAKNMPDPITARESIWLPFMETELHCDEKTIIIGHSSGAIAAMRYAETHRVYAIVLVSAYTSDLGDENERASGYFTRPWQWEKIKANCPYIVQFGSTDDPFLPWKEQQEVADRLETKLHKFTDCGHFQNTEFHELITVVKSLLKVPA
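System: RBBP9 protein / Buffer or medium: Tris/NaCl buffer pH 8.0 with 0.1% Pluronic / Probe or stimulus: Serine-hydrolase probe FP-Rh, 375 nM pre-mixing / Dosing: 7.94 µM single dose, 0.794% DMSO / Times: enzyme-compound preincubation 30 min, then probe labeling 45 min, 25 °C / Technique: fluorescence polarization (mP), excitation 525 nm, emission 598 nm / Replication: singlicate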
GSTO1 counter – blocks human GSTO1 in RBBP9 counter-screen; P78417; 300,000 tested, 1.1% active; recombinant GSTO1, activity-based probe fluorescence polarization; AID 1974; inhibition, % at 5.96 µM;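 active = inhibition above the campaign mean inhibition plus 3 SD, cut at about 35% in these data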
PRMT1 inh – blocks human protein arginine methyltransferase 1; recombinant PRMT1, activity-based probe fluorescence polarization; inhibition, % at 2.79 µM; 370,000 tested, 1.3% active; AID 652257;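 active = inhibition above about 21% made by adding two undisclosed values, limit read from the data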
Target sequence (Q99873 whole entry, looked up): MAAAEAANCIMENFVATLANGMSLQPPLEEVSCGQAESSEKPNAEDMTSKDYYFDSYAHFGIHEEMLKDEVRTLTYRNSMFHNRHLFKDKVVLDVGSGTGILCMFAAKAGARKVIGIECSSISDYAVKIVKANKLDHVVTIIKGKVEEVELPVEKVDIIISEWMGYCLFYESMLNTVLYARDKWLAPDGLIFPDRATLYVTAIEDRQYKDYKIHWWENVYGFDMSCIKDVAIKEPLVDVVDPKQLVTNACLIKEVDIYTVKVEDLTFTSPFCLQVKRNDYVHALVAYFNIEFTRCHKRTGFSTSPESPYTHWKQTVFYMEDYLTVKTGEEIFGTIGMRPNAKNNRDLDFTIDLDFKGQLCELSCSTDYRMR
Fam108B inh – blocks mouse Fam108B hydrolase in RBBP9 counter-screen; 300,000 tested, 0.33% active; inhibition, % at 9.51 µM; recombinant Fam108B, FP-Rh probe fluorescence polarization;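 active = inhibition above the screen mean inhibition plus 3 SD, computed separately per campaign, cut at about 18% in these data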;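 also: inhibitors lower polarization as less probe binds the enzyme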
PME-1 primary – PME-1 (human) inhibition. 320,000 tested, 0.53% active. recombinant PME-1, FP-Rh probe fluorescence polarization. inhibition, % at 5.9 µM. Q9Y570. AID 2130;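 active = inhibition above the campaign mean of all compounds plus 3 SD, cut at about 26% in these data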;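 also: competitive labeling of PME-1 active site by serine hydrolase directed probe; inhibitors block probe labeling so polarization falls and inhibition rises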
Fam108b confirm – Fam108b (mouse) hydrolase inhibition, confirmation assay; shares compounds with Fam108B inh; recombinant Fam108b, FP-Rh probe fluorescence polarization; inhibition, % at 9.51 µM; 930 tested, 44% active; AID 1978;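 active = inhibition above a limit from the primary screen, the mean over all compounds plus 3 SD, cut at about 19% in these data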;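 also: inhibitors free the probe so polarization falls as inhibition rises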
Fam108b ABPP HTS – mouse ABHD17B inhibition; shares compounds with Fam108B inh; inhibition, % at 20 µM; 260 tested, 44% active; recombinant Fam108b, gel-based ABPP, fluorophosphonate probe; in the data active = inhibition above about 40%
A number is an active result; i = inactive; nt = no result given. This is a sample that favours compounds with a hit; in the whole collection about 2.3% have one here.

SMILES | PAD4 inh | RBBP9 inh | GSTO1 counter | PRMT1 inh | Fam108B inh | PME-1 primary | Fam108b confirm | others
Oc1c(Br)cc(/C=N/n2c(-c3ccccc3)n[nH]c2=S)c(Br)c1O | i | nt | i | nt | 34.4 | i | 41.2
CCOc1ccc(NC(=S)NN2CCN(C)CC2)cc1 | i | i | i | i | i | i | nt
Cc1ccc(S(=O)(=O)N2CCOCC2)cc1C(=O)NCCCn1ccnc1 | i | i | i | i | i | i | nt
O=C(NN1C(=O)/C(=C\c2ccc(O)c([N+](=O)[O-])c2)SC1=S)c1ccccc1Cl | i | i | i | i | 25 | i | 20
COc1ccc2c(Cl)c(C(=O)N/N=C/c3c(C)[nH]c4ccccc34)sc2c1 | i | i | i | i | 33 | 32 | 21
CC1CCN(S(=O)(=O)c2ccc(C(=O)Nc3ccccc3-c3nc4ccccc4[nH]3)cc2)CC1 | i | i | i | i | 29.1 | i | 71.0 | Fam108b ABPP HTS=100.0
N=C(N)c1ccc(N)cc1 | i | nt | i | i | i | i | nt
O=C1NC(=Nc2ccccc2Cl)S/C1=C\c1cc([N+](=O)[O-])ccc1O | i | nt | i | i | 33 | i | 42 | Fam108b ABPP HTS=i
CCN(CC)c1ccc(NC(=S)NC(=O)Cc2ccccc2)cc1 | i | i | i | i | i | i | nt
CC(C)(C)c1ccc(C(=O)Nc2ccc(Oc3cccnc3)nc2)cc1 | i | i | i | i | i | i | nt
Cc1cc(Nc2ccc(Cl)cc2)nc(NCc2ccccc2)n1 | i | i | i | i | 33.5 | i | 32.1 | Fam108b ABPP HTS=45.0
O=C1CCCC(O)=C1N=Nc1ccc(C(=O)O)cc1 | i | i | i | i | 25 | i | 20
Cc1cccc2cc3c(N)c(C(=O)Nc4ccc(N5CCOCC5)cc4)sc3nc12 | i | i | i | i | 19.9 | i | i
CCc1cc(S(N)(=O)=O)cc(CC)c1NC(C)=O | i | i | i | i | i | i | nt
CCOC(=O)c1c(C)[nH]c(C2=NNC(=Nc3cccc(Cl)c3)SC2)c1C | i | i | i | nt | 21.6 | 34.4 | i
NC(=O)Nc1ccccc1C(=O)N1CCC(O)(c2ccc(Cl)cc2)CC1 | i | i | i | nt | 43 | i | i
Clc1ccc(-c2nnnn2-c2ccc(Cl)cc2)cc1 | i | i | i | i | i | i | nt
CC1=CN2C(=N)/C(=C/c3ccc([N+](=O)[O-])o3)C(=O)N=C2S1 | i | i | i | i | 19 | 33 | i
Oc1ccc(N=Nc2ccccc2-c2nn[nH]n2)c(O)c1 | i | nt | i | i | 39.7 | i | 41.4 | Fam108b ABPP HTS=i
COc1cccc(N=C2NC(=O)/C(=C/c3cc([N+](=O)[O-])ccc3O)S2)c1 | i | nt | i | i | 19 | i | i
O=C(CCn1cccn1)Nc1ccc2c(c1)OCO2 | i | nt | i | i | 18 | i | i
CCOC(=O)C1=C(C)NC(=S)NC1c1ccc(OC(=O)c2ccco2)cc1 (centres undefined) | i | i | i | i | i | i | nt
O=C(O)COc1cnc2ccccc2n1 | i | i | i | i | i | i | nt
c1ccc(-c2noc(-c3ccc4ccccc4c3)n2)cc1 | i | i | i | i | i | i | nt
Cc1ccccc1OCC(=O)NN1C(=O)C2C3C=CC(O3)C2C1=O (centres undefined) | i | i | i | i | i | i | nt
SMILES | PAD4 inh | RBBP9 inh | GSTO1 counter | PRMT1 inh | Fam108B inh | PME-1 primary | Fam108b confirm | others
CS(=O)(=O)N(CC(=O)N1CCCC1)c1ccc(OCc2ccccc2)cc1 | i | i | i | i | i | i | nt
COc1ccccc1/C=C1\S/C(=N/NC(=O)c2cccc(Br)c2)NC1=O | i | i | i | i | 21 | i | i
N#Cc1cccc(NC(=O)CSc2ccc3c4c(cccc24)C(=O)c2ccccc2-3)c1 | i | i | 36 | i | 35 | i | 21
O=C1c2ccccc2C(=O)N1C/C=C/c1ccccc1 | i | i | i | i | i | i | nt
Cc1cc(Nc2ccccc2)nc(N2CCOCC2)n1 | i | i | i | i | i | i | nt
COc1ccc(NC(=O)CCCCCn2nnc3ccccc3c2=O)cc1OC | i | nt | i | i | i | i | nt
CCCCC1=CC2=CC(=O)C(C)(OC(=O)CCC(=O)OC)C(=O)C2=CO1 (centres undefined) | i | nt | i | nt | i | i | nt
Oc1ccc(Cl)cc1CNc1cccc2cccnc12 | i | nt | 35.2 | i | 20.8 | i | i
COc1ccc(CN2c3ccccc3C(=O)CS2(=O)=O)cc1OC | nt | nt | nt | i | nt | nt | nt
CCCC1Nc2ccc(C(=O)O)cc2C2C=CCC12 (centres undefined) | i | i | i | nt | 25.3 | i | i
CN(C)C(=N)c1n[nH]nc1SCc1ccccc1 | i | i | i | i | i | i | nt
COc1cc(/C=N/NC(=O)c2sc(N)c(C#N)c2C)cc(Br)c1O | i | i | i | i | i | 31 | nt
CC(C)Oc1ccc(CCC(=O)N/N=C/c2ccc3c(c2)OCO3)cc1 | i | nt | i | i | 25 | 41 | i
Cc1nnc(SCC(=O)Nc2ccc(C(N)=O)cc2)n1-c1ccccc1 | i | nt | i | i | i | i | nt
Clc1ccccc1C(c1ccccc1)(c1ccccc1)n1ccnc1 | i | i | i | i | 32 | i | 46 | Fam108b ABPP HTS=45
Cc1c(C)c2ccc(OS(C)(=O)=O)cc2oc1=O | i | i | i | i | i | i | nt
O=S(=O)(c1ccc(Oc2ccc3oc4ccccc4c3c2)nc1)N1CCCC1 | i | i | i | i | i | i | nt
Cc1c(Cl)cccc1NS(=O)(=O)c1ccc2c(c1)C1C=CCC1C(c1ccc(C(=O)O)cc1)N2 (centres undefined) | i | i | i | nt | 34.4 | i | 33.3 | Fam108b ABPP HTS=i
Cc1c(CCO)c(=O)n2n1CCCC2 | nt | nt | nt | i | nt | nt | nt
CCN(CC)c1ccc(/C=C(\C#N)C(=O)NCc2ccccc2)cc1 | i | i | i | nt | i | i | nt
COc1cccc(-n2c(SCc3cc(=O)oc4cc(O)c(O)cc34)nc3ccccc3c2=O)c1 | i | i | i | i | 26 | i | 46 | Fam108b ABPP HTS=85
O=C(O)c1ccc(-n2cccc2/C=C2/NC(=O)N(c3ccccc3)C2=O)cc1 | i | i | i | i | 20 | i | i
CC(=O)N(Cc1cc(=O)[nH]c2ccccc12)c1ccccc1C | i | nt | i | i | i | i | nt
CCc1cccc2cc3c(N)c(C(=O)Nc4ccc(S(=O)(=O)N5CCCC5)cc4)sc3nc12 | i | i | i | i | 54.2 | 38.4 | i
O=c1cc(O)c2ccc(O)cc2o1 | i | i | i | i | i | i | nt
CCCOc1ccc(/C(CC)=N/NC(=O)C2(C)CC2(Br)Br)cc1 (centres undefined) | i | i | i | i | 41.4 | i | i
CN(C)c1ccccc1C(=O)N1CCC(n2nccc2NC(=O)C2CC2)CC1 | i | nt | i | i | i | i | nt
Brc1ccc(-c2csc(Nc3nc(-c4ccc(Br)cc4)cs3)n2)cc1 | i | i | i | i | 50 | i | 34 | Fam108b ABPP HTS=85
